Assay results taken from ChEMBL document CHEMBL1141790, “Sodwanone S, a triterpene from the marine sponge Axinella weltneri” (J Nat Prod, 2005).
≈ marks a conversion by molar mass, not a printed value.

Legend:
Type in all cases: functional, cell-based
[1] = Cytotoxicity against human IGROV cells by SRB assay
Summary of the method: (§1)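 Compounds were run across a panel of 13 human tumor cell lines. Potency is expressed as IC50 in μg/mL.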

[2] = Cytotoxicity against human ecteinascidin-743-resistant IGROV cells by SRB assay; summary of the method: as §1
[3] = test system: SK-BR-3; assay: Cytotoxicity against human SKBR3 cells by SRB assay; summary of the method: as §1
[4] = test system: SK-MEL-28; assay: Cytotoxicity against human SK-MEL-28 cells by SRB assay; summary of the method: as §1
[5] = test system: LNCaP; assay: Cytotoxicity against human LNCAP cells by SRB assay; summary of the method: as §1
[6] = test system: A549; assay: Cytotoxicity against human A549 cells by SRB assay; summary of the method: as §1
[7] = test system: PANC-1; assay: Cytotoxicity against human PANC1 cells by SRB assay; summary of the method: as §1
[8] = test system: HT-29; assay: Cytotoxicity against human HT-29 cells by SRB assay; summary of the method: as §1
[9] = test system: LoVo; assay: Cytotoxicity against human LoVo cells by SRB assay; summary of the method: as §1
[10] = test system: LoVo; assay: Cytotoxicity against human doxorubicin-resistant LoVo cells by SRB assay; summary of the method: as §1
[11] = test system: HeLa; assay: Cytotoxicity against human HeLa cells by SRB assay; summary of the method: as §1
[12] = test system: HeLa; assay: Cytotoxicity against human aplidine-resistant HeLa cells by SRB assay; summary of the method: as §1
[13] = test system: DU-145; assay: Cytotoxicity against human DU145 cells by SRB assay; summary of the method: as §1

Row | SMILES | IC50 [1] [µg/mL] | IC50 [2] [µg/mL] | IC50 [3] [µg/mL] | IC50 [4] [µg/mL] | IC50 [5] [µg/mL] | IC50 [6] [µg/mL] | IC50 [7] [µg/mL] | IC50 [8] [µg/mL] | IC50 [9] [µg/mL] | IC50 [10] [µg/mL] | IC50 [11] [µg/mL] | IC50 [12] [µg/mL] | IC50 [13] [µg/mL]
1 | CC1=C(CC[C@H]2[C@]3(C)CCC(=O)C(C)(C)O[C@H]3CC[C@]2(C)O)[C@@]2(C)CCC(=O)C(C)(C)C2=C(O)C1=O [SODWANONE A] | 1.7 (≈ 3.4 µM) | 0.068 (≈ 0.136 µM) | > 10 | 7.5 (≈ 15 µM) | 3.8 (≈ 7.59 µM) | 3.5 (≈ 6.99 µM) | 0.7 (≈ 1.4 µM) | > 10 | 8.5 (≈ 17 µM) | 0.3 (≈ 0.599 µM) | 2.1 (≈ 4.19 µM) | 2.9 (≈ 5.79 µM) | 1.8 (≈ 3.6 µM)
2 | C[C@H]1CC[C@@H]2OC(C)(C)[C@@H](O)CC=C2[C@@]1(C)CC[C@H]1[C@]2(C)CCC(=O)C(C)(C)O[C@H]2CC[C@]1(C)O [SODWANONE S] | > 10 | 4.7 (≈ 9.58 µM) | 3.8 (≈ 7.74 µM) | 6.5 (≈ 13.2 µM) | 5 (≈ 10.2 µM) | > 10 | 4.1 (≈ 8.35 µM) | > 10 | 6.9 (≈ 14.1 µM) | 3.3 (≈ 6.72 µM) | > 10 | > 10 | > 10
3 | CC1=C(CC[C@@H]2[C@@]3(CC[C@@H]4OC(C)(C)C(=O)CC[C@]42C)CO3)[C@@]2(C)CCC(=O)C(C)(C)C2=C(O)C1=O [SODWANONE G] | 5 (≈ 10 µM) | 2.7 (≈ 5.41 µM) | > 10 | > 10 | 4.3 (≈ 8.62 µM) | > 10 | 3.1 (≈ 6.22 µM) | > 10 | > 10 | 2.7 (≈ 5.41 µM) | 5.4 (≈ 10.8 µM) | 4.2 (≈ 8.42 µM) | > 10
